Results reported in publication PMC12679430 (RSC Advances, 2025).

Legend:
[1] = in clinical; cited from earlier work
SiHa cells = assay: Antiproliferative assay; assay type: cell-based; settings: Homo sapiens, 72 h, read-out: Antiproliferative IC50, SiHa
Hela cells = assay: Antiproliferative assay; assay type: cell-based; settings: Homo sapiens, 72 h, read-out: Antiproliferative IC50, Hela
[2] = system: human normal cervical epithelial cells (HcerEpic); assay: Toxicity in normal cervical epithelial cells; assay type: cell-based; settings: Epithelial cell, read-out: IC50, HcerEpic
Summary of the method: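 Cells grown in IMDM with 20% FBS, 100 U/mL penicillin and 100 µg mL−1 streptomycin at 37 °C, humidified 5% CO2. Serially diluted test compound applied for 72 h. Alamar blue (1 mM stock solution) then added for another 5–6 h, with the signal read at 530/590 nm. Data normalised to DMSO vehicle, mean of three independent measurements, and IC50 fitted from the curves.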

[3] = Microsomal stability assay; assay type: in vitro ADME; settings: human, human liver microsomes, pH 7.4

IC50 (Hela cells) | half-life at 0.5 µM [3] | SMILES | dose-limiting toxicities [1] | IC50 (SiHa cells) | IC50 [2]
 |  | O=C(NO)c1ccc(CN(c2cnccn2)c2cnccn2)cc1 [KA2507] | no dose-limiting toxicities |  | 
6.8 ± 0.35 µM | 6.7 h | O=C(CCCCCCNC(=O)c1cnc(N(c2ccccc2)c2ccccc2)nc1)NO [ACY1215] |  | 11.3 ± 0.8 µM | > 50 µM
